Activity, inhibition and IC50 data for three compounds are collected here from ChEMBL document CHEMBL3627666, “5-Lipoxygenase inhibitors suppress RANKL-induced osteoclast formation via NFATc1 expression” (Bioorg Med Chem, 2015).

For orientation: IC50 means the midpoint of a concentration-inhibition curve.

Active and inactive are the calls of the source. No cut-off for these calls is given here.

Data set [1] in a line: Cytotoxicity against mouse BMM cells assessed as cell survival after 4 days by MTT assay. The class given is cell-based. Conditions: bmmc, 96 h. The method in brief:
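BMMs were kept in α-MEM with M-CSF (30 ng/mL) with or without compound (10 µM) for 4 days. MTT was added for 5 h in the dark, then 10% SDS in 0.01 M HCl was added overnight. Absorbance was read at 570 nm. Mean ± SD, three independent experiments.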

In a further data set the test system is BMMC. Kind of data set: Antiosteoclast activity in mouse BMM cells assessed as reduction of LPS-induced osteoclast formation at 10 uM after 4 days by TRAP+ staining based light microscopy. In kind it is functional, cell-based.
The subject of a further data set is Mus musculus. Kind of data set: Antiosteoclast activity in mouse assessed as reduction of LPS-induced osteoclast formation in calvarial bone at 5 mg/kg, ip administered daily with LPS challenge after first day of compound dosing measured 6 days after LPS injection. In kind it is functional, organism-based. The method in brief: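 Six-week-old male mice, three groups, received compound at 5 mg/kg ip daily or vehicle (corn oil/DMSO 9:1). After one day, LPS (5 mg/kg) or PBS was injected subcutaneously over the calvaria. Mice were killed 6 days post-LPS. Whole calvariae were fixed in 4% paraformaldehyde and TRAP-stained, and TRAP⁺ area was quantified by image analysis.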

In data set [2] the target is T1, Tumor necrosis factor ligand superfamily member 11 (Mus musculus) (UniProt O35235).
T1 sequence (whole entry): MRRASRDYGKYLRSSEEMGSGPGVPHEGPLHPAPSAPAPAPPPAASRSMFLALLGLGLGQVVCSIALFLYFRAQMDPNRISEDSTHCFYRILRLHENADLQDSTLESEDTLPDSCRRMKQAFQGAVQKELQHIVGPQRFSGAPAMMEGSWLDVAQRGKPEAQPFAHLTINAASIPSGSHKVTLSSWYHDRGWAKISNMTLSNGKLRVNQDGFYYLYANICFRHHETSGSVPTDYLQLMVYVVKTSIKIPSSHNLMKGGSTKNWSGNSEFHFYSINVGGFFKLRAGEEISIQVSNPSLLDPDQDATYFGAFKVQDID
Conditions: BMM, 10 uM.

Data set [3] concerns the target T1, Tumor necrosis factor ligand superfamily member 11 (Mus musculus). Conditions: BMMC, 10 uM.
The target is the same in data set [4]. Conditions: BMM, 10 uM. The source holds these as a separate data set.
Data set [5] has the same target. Conditions: BMM, 10 uM. This is another data set of the same source.
Data set [6] has the same target. Conditions: BMM, 10 uM. The source holds these as a separate data set.
Data set [7] deals with T2, Polyunsaturated fatty acid 5-lipoxygenase (Mus musculus, UniProt P48999).
T2 sequence (P48999 whole entry): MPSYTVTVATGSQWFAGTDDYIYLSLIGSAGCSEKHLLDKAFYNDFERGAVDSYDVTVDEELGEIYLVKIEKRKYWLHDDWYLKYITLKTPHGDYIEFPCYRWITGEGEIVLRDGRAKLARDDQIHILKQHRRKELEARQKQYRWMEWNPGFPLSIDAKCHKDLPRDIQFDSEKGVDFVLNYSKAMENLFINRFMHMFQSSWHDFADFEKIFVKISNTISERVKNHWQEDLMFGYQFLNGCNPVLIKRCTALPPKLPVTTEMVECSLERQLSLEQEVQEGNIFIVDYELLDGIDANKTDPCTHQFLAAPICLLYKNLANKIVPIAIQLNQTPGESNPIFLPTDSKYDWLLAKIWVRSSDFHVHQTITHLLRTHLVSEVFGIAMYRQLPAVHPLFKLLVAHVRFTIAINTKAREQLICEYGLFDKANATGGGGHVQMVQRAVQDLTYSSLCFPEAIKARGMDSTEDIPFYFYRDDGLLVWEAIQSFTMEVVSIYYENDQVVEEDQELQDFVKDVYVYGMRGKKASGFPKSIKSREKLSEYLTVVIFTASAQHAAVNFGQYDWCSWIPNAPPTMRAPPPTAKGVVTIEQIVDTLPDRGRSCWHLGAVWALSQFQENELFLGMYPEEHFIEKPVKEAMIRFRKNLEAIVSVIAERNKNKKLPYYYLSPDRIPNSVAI
The data set can be described thus: Inhibition of 5-LO in mouse BMMC cells assessed as formation of LTC4 after 30 mins by enzyme immunoassay.

Consider `CCc1ccc(Nc2nc3cc(NC(=O)CCCCOc4ccc(/C(N)=N/O)cc4)ccc3o2)cc1`, for which the Activity entry in [1] is given as “Non-toxic”. In addition, the outcome in the data set with BMMC and with Mus musculus was Active. For the same compound, the inhibition result in [2], in [4], in data set [5] and in [6] was “Active” in each case. Further, in data set [3], the inhibition entry was “inactive”. In data set [7], the IC50 came to 1.72 µM.

Consider `N/C(=N\O)c1ccc(OCCCCC(=O)Nc2ccc3oc(Nc4ccccc4)nc3c2)cc1`, for which the IC50 in data set [7] is 4.1 µM.

Take `COc1ccc(Nc2nc3cc(NC(=O)CCCCOc4ccc(/C(N)=N/O)cc4)ccc3o2)cc1`: the IC50 in [7] stood at 4.9 µM.
